A value given as a limit tells only on which side of the number the result lay.

Data set [1] in a line: Tmax in Sprague-Dawley rat at 10 mg/kg, po by LC-MS analysis. Format: ADME, organism-based. The settings on record: in vivo. The procedure, abridged: (§1)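 Male Sprague-Dawley rats, two groups, dosed iv or orally; compound in PEG 400/normal saline (70/30, V/V). Oral blood from sinus jugularis at 5 min to 24 h, plasma by centrifugation at 2200 g, stored -20 °C. Plasma with internal standard precipitated by methanol, quantified by LC-MS against spiked blank-plasma standard curves. Mean ± SD, n = 5.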

Data set [2] can be described thus: Oral bioavailability in Sprague-Dawley rat at 10 mg/kg by LC-MS analysis. It counts as ADME, organism-based. The settings on record: in vivo. The procedure, abridged: as §1
Data set [3] can be described thus: Half-life in Sprague-Dawley rat at 10 mg/kg, po by LC-MS analysis. It counts as ADME, organism-based. To be noted: in vivo. The procedure, abridged:
as §1

Data set [4] in a line: Cmax in Sprague-Dawley rat at 10 mg/kg, po by LC-MS analysis. It counts as ADME, organism-based. Set-up: route oral, dose 10 mg/kg. To be noted: in vivo. The procedure, abridged: as §1
Data set [5] is described as follows: MRT (0 to infinity) in Sprague-Dawley rat at 10 mg/kg, po by LC-MS analysis. Format: ADME, organism-based. The settings on record: in vivo. The procedure, abridged: as §1
Data set [6] has as its target Cytochrome P450 2C19 (Homo sapiens, UniProt P33261). In words: Inhibition of CYP2C19 in human liver microsome using probe substrate measured after 20 mins in presence of NADPH by LC-MS/MS analysis.
Data set [7] deals with Cytochrome P450 2C9 (Homo sapiens, UniProt P11712). In words: Inhibition of CYP2C9 in human liver microsome using probe substrate measured after 20 mins in presence of NADPH by LC-MS/MS analysis.
Chain of Cytochrome P450 2C9 (P11712 whole entry): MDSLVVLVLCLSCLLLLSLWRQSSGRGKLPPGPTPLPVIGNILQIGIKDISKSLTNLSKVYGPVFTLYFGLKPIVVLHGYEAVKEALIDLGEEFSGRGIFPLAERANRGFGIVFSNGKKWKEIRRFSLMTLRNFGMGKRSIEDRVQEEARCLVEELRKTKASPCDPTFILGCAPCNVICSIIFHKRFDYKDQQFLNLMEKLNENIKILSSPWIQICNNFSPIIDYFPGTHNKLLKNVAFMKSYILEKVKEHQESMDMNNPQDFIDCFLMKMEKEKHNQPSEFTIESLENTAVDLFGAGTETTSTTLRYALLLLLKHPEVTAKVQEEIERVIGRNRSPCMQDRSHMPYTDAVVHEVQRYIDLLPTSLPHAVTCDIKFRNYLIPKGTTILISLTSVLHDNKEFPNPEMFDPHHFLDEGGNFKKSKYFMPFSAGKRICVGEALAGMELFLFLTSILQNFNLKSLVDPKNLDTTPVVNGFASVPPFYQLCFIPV
Data set [8] is described as follows: Sub-acute toxicity in Kunming mouse assessed as hydropic degeneration of hepatocytes at 50 mg/kg, po administered as single dose every other day for 14 days by H and E staining based assay. Format: organism-based. To be noted: in vivo, 336 h, time 14 day.
Data set [9] is described as follows: AUC (0 to infinity) in Sprague-Dawley rat at 10 mg/kg, po by LC-MS analysis. To be noted: in vivo. It counts as ADME, organism-based. On the set-up: time infinity, route oral, dose 10 mg/kg. The procedure, abridged:
as §1

Data set [10] in a line: MRT (0 to infinity) in male Kunming mouse at 2 mg/kg, po by LC-MS/MS analysis. It counts as ADME, organism-based. The settings on record: in vivo. The procedure, abridged: (§2)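 Male Kunming mice, ten in total, split into five groups; single oral dose in PEG 400/normal saline (70/30, v/v). Blood taken from submandibular or saphenous vein into K2EDTA tubes at 0.25, 0.5, 1, 2, 4, 8, 24, 48, 72 h. Plasma spun at about 4 °C and kept at -70 °C. Acetonitrile precipitation with dexamethasone internal standard, then LC-MS/MS against plasma standard curves.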

Data set [11] in a line: Tmax in male Kunming mouse at 2 mg/kg, po by LC-MS/MS analysis. It counts as ADME, organism-based. The settings on record: in vivo. The procedure, abridged: as §2
Data set [12] is described as follows: Cmax in male Kunming mouse at 500 mg/kg, po by LC-MS/MS analysis. Format: ADME, organism-based. Set-up: route oral, dose 500 mg/kg. To be noted: in vivo. The procedure, abridged: (§3)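 Male Kunming mice given oral compound in PEG 400/normal saline (70/30, V/V). Blood from submandibular or saphenous vein into K2EDTA tubes at 0.25 to 72 h. Plasma spun at 3200g near 4 °C, kept -70 °C, precipitated with acetonitrile plus dexamethasone internal standard. Quantified by LC-MS/MS against spiked blank-plasma standard curves.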

The target of data set [13] is T1, Solute carrier family 22 member 12 (Homo sapiens, UniProt Q96S37).
T1 sequence (Q96S37 whole entry): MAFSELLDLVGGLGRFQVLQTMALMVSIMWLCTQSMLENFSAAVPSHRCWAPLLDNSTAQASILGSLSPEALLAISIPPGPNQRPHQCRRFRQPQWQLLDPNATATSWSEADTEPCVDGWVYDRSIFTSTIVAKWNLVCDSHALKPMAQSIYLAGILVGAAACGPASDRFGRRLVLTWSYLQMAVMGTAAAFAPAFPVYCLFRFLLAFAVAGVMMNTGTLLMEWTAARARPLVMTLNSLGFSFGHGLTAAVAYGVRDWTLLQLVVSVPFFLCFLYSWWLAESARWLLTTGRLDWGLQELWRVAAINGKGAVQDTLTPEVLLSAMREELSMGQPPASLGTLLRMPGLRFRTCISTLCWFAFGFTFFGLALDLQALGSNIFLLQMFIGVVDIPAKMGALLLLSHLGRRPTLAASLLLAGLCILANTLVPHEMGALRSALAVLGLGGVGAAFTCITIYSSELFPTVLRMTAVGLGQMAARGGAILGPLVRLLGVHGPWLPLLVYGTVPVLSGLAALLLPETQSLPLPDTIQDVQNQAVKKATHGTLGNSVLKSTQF
Description: Potency index, ratio of lesinurad IC50 to test compound IC50 for inhibition of human URAT1 expressed in HEK293T cells assessed as reduction in [14C]uric acid uptake preincubated for 15 mins followed by [14C]uric acid addition by liquid scintillation counting method. Format: cell-based.

The nature of data set [14]: MRT (0 to infinity) in male Kunming mouse at 50 mg/kg, po by LC-MS/MS analysis. To be noted: in vivo. It counts as ADME, organism-based. The procedure, abridged: as §2
Data set [15] can be described thus: Cmax in Sprague-Dawley rat at 20 mg/kg, po by LC-MS analysis. Format: ADME, organism-based. Set-up: route oral, dose 20 mg/kg. To be noted: in vivo.
For data set [16], the species on record is Rattus norvegicus. In words: Hypouricemic activity in rat model of xanthine/potassium oxonate-induced acute hyperuricemia assessed as decrease in serum uric acid level relative to control. It counts as functional. On the set-up: scale not given: the % may be the effect or the level left.
Data set [17] can be described thus: AUC (0 to infinity) in male Kunming mouse at 2 mg/kg, po by LC-MS/MS analysis. It counts as ADME, organism-based. Set-up: time infinity, route oral, dose 2 mg/kg. The settings on record: in vivo. The procedure, abridged: as §2
A short description of data set [18]: Tmax in male Kunming mouse at 50 mg/kg, po by LC-MS/MS analysis. It counts as ADME, organism-based. To be noted: in vivo. The procedure, abridged:
as §2

Data set [19] is described as follows: Half-life in Sprague-Dawley rat at 20 mg/kg, po by LC-MS analysis. It counts as ADME, organism-based. To be noted: in vivo.
Data set [20] is described as follows: Oral bioavailability in Sprague-Dawley rat at 20 mg/kg by LC-MS analysis. Format: ADME, organism-based. The settings on record: in vivo.
Data set [21] can be described thus: AUC (0 to infinity) in male Kunming mouse at 50 mg/kg, po by LC-MS/MS analysis. It counts as ADME, organism-based. On the set-up: route oral, time infinity, dose 50 mg/kg. To be noted: in vivo. The procedure, abridged:
as §2

Data set [22] in a line: Tmax in male Kunming mouse at 500 mg/kg, po by LC-MS/MS analysis. It counts as ADME, organism-based. To be noted: in vivo. The procedure, abridged:
as §3

A short description of data set [23]: AUC (0 to infinity) in Sprague-Dawley rat at 20 mg/kg, po by LC-MS analysis. It counts as ADME, organism-based. Set-up: route oral, time infinity, dose 20 mg/kg. The settings on record: in vivo.
Data set [24] in a line: AUC (0 to t) in male Kunming mouse at 2 mg/kg, po by LC-MS/MS analysis. Format: ADME, organism-based. On the set-up: dose 2 mg/kg. To be noted: in vivo. The procedure, abridged: as §2
A short description of data set [25]: MRT (0 to infinity) in male Kunming mouse at 500 mg/kg, po by LC-MS/MS analysis. Format: ADME, organism-based. To be noted: in vivo. The procedure, abridged: as §3
Data set [26] in a line: Cmax in male Kunming mouse at 50 mg/kg, po by LC-MS/MS analysis. To be noted: in vivo. Set-up: route oral, dose 50 mg/kg. It counts as ADME, organism-based. The procedure, abridged:
as §2

A short description of data set [27]: MRT (0 to infinity) in Sprague-Dawley rat at 20 mg/kg, po by LC-MS analysis. It counts as ADME, organism-based. To be noted: in vivo.
Data set [28] deals with Voltage-gated inwardly rectifying potassium channel KCNH2 (Homo sapiens, UniProt Q12809). Description: Inhibition of human ERG expressed in HEK293 cells at -80 mV holding potential by whole cell voltage patch clamp assay. Format: cell-based. The procedure, abridged:
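Manual patch clamp on HEK293 cells stably expressing hERG, cultured at least 24 h at 37 °C, 5% CO2. Pipettes 3–5 MΩ. Current stabilized 3 min with vehicle before compound. Compound kept on until peak tail current stable (<5% change) for ~5 sweeps. Cisapride monohydrate used as reference.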
On the technique in general: In patch-clamp work, channel activity is measured electrically.

Data set [29] is described as follows: AUC (0 to t) in Sprague-Dawley rat at 20 mg/kg, po by LC-MS analysis. The settings on record: in vivo. Format: ADME, organism-based. Set-up: dose 20 mg/kg.

Chain of Cytochrome P450 2C19 (P33261 whole entry): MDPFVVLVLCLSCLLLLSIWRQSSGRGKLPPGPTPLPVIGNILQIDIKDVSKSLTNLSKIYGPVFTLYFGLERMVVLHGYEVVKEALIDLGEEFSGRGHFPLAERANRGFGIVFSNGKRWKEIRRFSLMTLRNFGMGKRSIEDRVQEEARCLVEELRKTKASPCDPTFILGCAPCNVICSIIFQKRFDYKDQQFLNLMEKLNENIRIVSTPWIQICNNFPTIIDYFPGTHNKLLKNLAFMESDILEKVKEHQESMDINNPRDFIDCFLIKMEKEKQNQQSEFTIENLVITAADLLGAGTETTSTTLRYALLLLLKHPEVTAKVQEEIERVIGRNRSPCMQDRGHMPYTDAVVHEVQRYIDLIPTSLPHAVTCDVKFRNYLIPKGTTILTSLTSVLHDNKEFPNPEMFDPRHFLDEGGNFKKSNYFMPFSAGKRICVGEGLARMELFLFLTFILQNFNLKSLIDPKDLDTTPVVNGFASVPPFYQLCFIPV
Chain of Voltage-gated inwardly rectifying potassium channel KCNH2 (Q12809 whole entry): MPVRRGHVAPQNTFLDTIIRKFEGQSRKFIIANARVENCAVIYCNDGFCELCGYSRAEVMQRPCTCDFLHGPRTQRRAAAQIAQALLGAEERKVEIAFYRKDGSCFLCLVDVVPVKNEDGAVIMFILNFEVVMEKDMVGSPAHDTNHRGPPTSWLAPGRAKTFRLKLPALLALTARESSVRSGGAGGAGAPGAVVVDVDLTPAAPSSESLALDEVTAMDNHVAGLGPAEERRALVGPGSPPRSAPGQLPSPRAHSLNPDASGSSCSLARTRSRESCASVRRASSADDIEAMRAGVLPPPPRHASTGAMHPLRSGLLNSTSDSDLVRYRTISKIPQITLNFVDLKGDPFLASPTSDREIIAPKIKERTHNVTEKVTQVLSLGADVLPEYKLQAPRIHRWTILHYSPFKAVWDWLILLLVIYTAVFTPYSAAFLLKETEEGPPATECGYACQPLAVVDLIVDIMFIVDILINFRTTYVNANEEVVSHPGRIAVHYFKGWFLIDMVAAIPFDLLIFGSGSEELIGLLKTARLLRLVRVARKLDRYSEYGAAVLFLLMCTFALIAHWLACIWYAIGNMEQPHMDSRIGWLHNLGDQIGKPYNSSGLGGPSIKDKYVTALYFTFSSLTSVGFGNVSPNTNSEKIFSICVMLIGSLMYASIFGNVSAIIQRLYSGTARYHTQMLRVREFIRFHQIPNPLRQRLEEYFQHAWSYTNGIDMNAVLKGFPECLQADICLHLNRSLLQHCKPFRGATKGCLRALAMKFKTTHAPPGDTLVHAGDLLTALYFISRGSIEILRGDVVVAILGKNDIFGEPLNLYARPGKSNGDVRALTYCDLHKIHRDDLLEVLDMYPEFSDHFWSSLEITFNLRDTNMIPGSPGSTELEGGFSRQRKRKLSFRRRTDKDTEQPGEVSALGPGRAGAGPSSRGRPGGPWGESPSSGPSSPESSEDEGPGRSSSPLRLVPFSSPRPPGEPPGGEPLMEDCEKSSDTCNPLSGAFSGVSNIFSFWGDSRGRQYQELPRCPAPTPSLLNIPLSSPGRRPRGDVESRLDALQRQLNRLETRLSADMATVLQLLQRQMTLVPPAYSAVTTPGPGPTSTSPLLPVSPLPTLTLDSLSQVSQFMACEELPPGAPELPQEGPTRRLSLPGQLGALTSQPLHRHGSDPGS

By Tmax is commonly meant the time at which the peak concentration occurs. In general, bioavailability refers to the share of a dose that reaches the circulation, judged against a reference dose that is usually intravenous. In general, half-life refers to the time in which the quantity being followed falls by half. By Cmax is commonly meant the highest concentration seen after dosing. As a reminder, the MRT inf is a mean duration of stay, worked out from the concentration-time curve. What is called IC50 is the midpoint of a concentration-inhibition curve. What is called AUC(0-inf) is total exposure, with the tail of the curve extrapolated. Consider `O=C(CSc1nnc(Br)n1-c1ccc(C2CC2)c2ccccc12)NS(=O)(=O)c1ccc(Br)cc1`, for which the Tmax in [1] came out at 1.8 h. This compound displayed a bioavailability in data set [2] of 63.4%. The half-life in [3] is 3.4 h. The peak level in data set [4] (Cmax) was 3400 ng/mL. This compound came in with an MRT inf in data set [5] of 5.6 h. The IC50 in data set [6] was 20.6 µM; in data set [7] it was 0.636 µM. Besides, the Activity result in data set [8] is listed as “Non-Toxic”. The compound further returned an AUC(0-inf) in [9] of 19600 ng·h/mL.
For orientation: AUC(0-t) means exposure summed from dosing to a finite time, without extrapolation to infinity. As to `CC(Sc1nc2ncccc2n1-c1ccc(C2CC2)c2ccccc12)C(=O)O` (racemic), the MRT inf was found to be 6.44 h in [10], 6.16 h in [14], 15.7 h in [25] and 5.3 h in data set [27]. In addition, the Tmax in [11] was 0.5 h; in data set [18], 1.67 h; in [22] it was 18.7 h. Besides, the Cmax in data set [12] worked out at 149000 ng/mL; in [15] it was 15500 ng/mL; in [26], 37900 ng/mL. In data set [13], the “Ratio IC50” value is over 8. Moreover, the Activity in data set [16] is reported as 83.96%; in data set [8], “Non-Toxic”. The figures for the AUC(0-inf) in data set [17], in data set [21] and in [23] were 13000 ng·h/mL, 335000 ng·h/mL and 88800 ng·h/mL, respectively. Moreover, the half-life in [19] was 3.4 h. In [20], the bioavailability was found to be 76.3%. Also, the values for the IC50 in data set [6], in data set [7] and in data set [28] were 48.7 µM, 20 µM and over 30 µM, respectively. Moreover, the results for the AUC(0-t) in data set [24] and in [29] were 13000 ng·h/mL and 53200 ng·h/mL, respectively.

The values are drawn from ChEMBL document CHEMBL4665798, “Novel Human Urate Transporter 1 Inhibitors as Hypouricemic Drug Candidates with Favorable Druggability” (J Med Chem, 2020).
